Test results reported in ChEMBL document CHEMBL4351026, “Antifungal activity, mode of action variability, and subcellular distribution of coumarin-based antifungal azoles” (Eur J Med Chem, 2019).
In brackets after ≈: the same amount, converted by molar mass. Activity calls are given as the source filed them. No cut-off for these calls is given here.

Key:
Candida albicans [1] = assay: Antifungal activity against Candida albicans SN152 assessed as zone inhibition at 25 ug incubated for 24 hrs by disk diffusion method; type: functional, organism-based
Summary of the method: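 Strains were streaked on YPD agar and grown at 30 °C: 24 h for parental SN152, 48 h for the erg11ΔΔ erg3ΔΔ mutant. Colonies were suspended in PBS and adjusted to OD 0.02 (SN152) or 0.03 (mutant), then spread on Casitone plates. A 6-mm disk loaded with 25 µg compound was placed centrally. Plates were incubated at 30 °C and photographed after 24 h.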

Candida albicans [2] = assay: Antifungal activity against ERG11/ERG3 knocked out Candida albicans SN152 assessed as zone of inhibition at 25 ug […] by disk diffusion method; type: functional, organism-based
Candida albicans [3] = assay: Antifungal activity against Candida albicans ATCC 90028 assessed as reduction in fungal cell growth incubated for 24 hrs by MTT based broth double dilution method; type: functional; conditions: ATCC 90028, 24 h
Summary of the method: (§1)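 Broth double-dilution in Casitone broth. Starter cultures were grown 24 or 48 h at 37 °C, 5% CO₂, diluted 1:100, and added to serial two-fold dilutions at 64 to 0.007 µg/mL. Final inoculum was 5 x 10^4 to 5 x 10^5 CFU/mL; DMSO was 0.0012–1.3%. Plates were incubated at 37 °C, 5% CO₂, then MTT was added for 2 h. MIC followed CLSI M27-A3. Triplicates, two independent experiments.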

Candida albicans [4] = assay: Antifungal activity against Candida albicans P-87 assessed as reduction in fungal cell growth incubated for 24 hrs by MTT based broth double dilution method; type: functional; conditions: P-87, 24 h; summary of the method: as §1
Candida albicans [5] = assay: Antifungal activity against Candida albicans SN152 assessed as reduction in fungal cell growth incubated for 24 hrs by MTT based broth double dilution method; type: functional; conditions: SN152, 24 h; summary of the method: as §1
Nakaseomyces glabratus [6] = assay: Antifungal activity against Candida glabrata ATCC 66032 assessed as reduction in fungal cell growth incubated for 24 hrs by MTT based broth double dilution method; type: functional; conditions: ATCC 66032, 24 h; summary of the method: as §1
Nakaseomyces glabratus [7] = assay: Antifungal activity against Candida glabrata ATCC 2001 assessed as reduction in fungal cell growth incubated for 24 hrs by MTT based broth double dilution method; type: functional; conditions: ATCC 2001, 24 h; summary of the method: as §1
Nakaseomyces glabratus [8] = assay: Antifungal activity against Candida glabrata 192 assessed as reduction in fungal cell growth incubated for 24 hrs by MTT based broth double dilution method; type: functional; conditions: Nakaseomyces glabratus, 192, 24 h; summary of the method: as §1
Candida parapsilosis [9] = assay: Antifungal activity against Candida parapsilosis ATCC 90018 assessed as reduction in fungal cell growth incubated for 24 hrs by MTT based broth double dilution method; type: functional; conditions: Lodderomyces parapsilosis, ATCC 90018, 24 h; summary of the method: as §1
Candida parapsilosis [10] = assay: Antifungal activity against Candida parapsilosis ATCC 22019 assessed as reduction in fungal cell growth incubated for 24 hrs by MTT based broth double dilution method; type: functional; conditions: Lodderomyces parapsilosis, ATCC 22019, 24 h; summary of the method: as §1
[11] = tested on: Meyerozyma guilliermondii; assay: Antifungal activity against Candida guilliermondii T-47 assessed as reduction in fungal cell growth incubated for 24 hrs by MTT based broth double dilution method; type: functional; conditions: T-47, 24 h; summary of the method: as §1
Candida dubliniensis = assay: Antifungal activity against Candida dubliniensis T-99 assessed as reduction in fungal cell growth incubated for 24 hrs by MTT based broth double dilution method; type: functional; conditions: T-99, 24 h; summary of the method: as §1
Candida albicans [12] = assay: Antifungal activity against Candida albicans ATCC 90028 assessed as reduction in fungal cell growth incubated for 48 hrs by MTT based broth double dilution method; type: functional; conditions: ATCC 90028, 48 h; summary of the method: as §1
Candida albicans [13] = assay: Antifungal activity against Candida albicans SN152 assessed as reduction in fungal cell growth incubated for 48 hrs by MTT based broth double dilution method; type: functional; conditions: SN152, 48 h; summary of the method: as §1
Nakaseomyces glabratus [14] = assay: Antifungal activity against Candida glabrata ATCC 66032 assessed as reduction in fungal cell growth incubated for 48 hrs by MTT based broth double dilution method; type: functional; conditions: ATCC 66032, 48 h; summary of the method: as §1
Nakaseomyces glabratus [15] = assay: Antifungal activity against Candida glabrata 192 assessed as reduction in fungal cell growth incubated for 48 hrs by MTT based broth double dilution method; type: functional; conditions: Nakaseomyces glabratus, 192, 48 h; summary of the method: as §1
Cytochrome P450 3A4 = Cytochrome P450 3A4 (Homo sapiens, UniProt P08684); assay: Inhibition of recombinant human CYP3A4 using Luciferin-PPXE as substrate preincubated for 10 mins followed by NADPH addition measured after 15 mins by luminometric method; type: ADME
Summary of the method: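 P450-Glo luminescent assay, Luciferin-PPXE substrate. Compound was mixed with membranes containing recombinant human CYP3A4; controls were vehicle with membranes lacking CYP3A4. After 10 min preincubation at 37 °C, NADPH regeneration reagent was added and the mixture kept 15 min at 37 °C. Luciferin detection reagent stopped the reaction; after 20 min at room temperature, luminescence was read. Duplicates.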

[16] = Drug distribution in Candida albicans SN152 assessed as subcellular compound distribution at 10 uM incubated for 60 mins by fluorescent imaging analysis; type: ADME; conditions: 1 h
Summary of the method: (§2)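 Yeast were grown overnight at 30 °C in YPD liquid, diluted 1:10, and grown 2 h at 30 °C to log phase. Fluorescent azole was added at 10 µM final and incubated 60 min in the dark. Cells were washed once in PBS and imaged on slides in bright field and fluorescence (ex 427 nm, em 510 nm).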

[17] = Drug distribution in Candida glabrata 2001 assessed as subcellular compound distribution at 10 uM incubated for 60 mins by fluorescent imaging analysis; type: ADME; conditions: nakaseomyces glabratus, 1 h; summary of the method: as §2
HepG2 = assay: Cytotoxicity against human HepG2 cells assessed as reduction in cell viability at 5 to 50 uM incubated for 24 hrs by XTT assay; type: cell-based; conditions: hepg2, 24 h
Summary of the method: (§3)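 HEK-293T were grown in DMEM with 10% FBS; HepG2 in RPMI with 15% FBS; both at 37 °C, 5% CO₂. Cells (4000 HepG2 or 7000 HEK-293T per well) were seeded on poly-D-lysine wells. After 24 h the medium was renewed and compounds added at 5–50 µM from 1 mM stocks in 10% DMSO/0.3% Tween/PBS. After 24 h more, XTT was added for 2 h at 37 °C; absorbance was read at 475 nm against 660 nm reference.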

HEK-293T = assay: Cytotoxicity against human HEK293T cells assessed as reduction in cell viability at 5 to 50 uM incubated for 24 hrs by XTT assay; type: cell-based; summary of the method: as §3
[18] = Cytotoxicity against human HepG2 cells assessed as reduction in cell viability at 5 to 50 uM incubated for 24 hrs by XTT assay relative to control; type: cell-based; conditions: read-out: INH
Summary of the method: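 HepG2 cells were maintained in RPMI with 15% FBS, 1% NEAA, 1% pyruvate and pen-strep-nystatin at 37 °C and 5% CO2. 4000 cells/well were plated on poly-D-lysine coating and given fresh medium after 24 h. Compounds were dosed at 5–50 µM from 1 mM stocks in 10% DMSO/0.3% Tween/PBS and incubated 24 h. Viability was read by XTT (2 h, 37 °C) at 475 nm against 660 nm.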

[19] = Cytotoxicity against human HEK293T cells assessed as reduction in cell viability at 5 to 50 uM incubated for 24 hrs by XTT assay relative to control; type: cell-based, HEK-293T; conditions: HEK293T cells, read-out: INH
Summary of the method: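 HEK-293T cells were grown in DMEM with 10% FBS, 1% NEAA, 1% pyruvate and pen-strep-nystatin at 37 °C and 5% CO2. 7000 cells/well were seeded on poly-D-lysine-coated wells. After 24 h the medium was renewed and compounds were added at 5–50 µM from 1 mM stocks in 10% DMSO/0.3% Tween/PBS. After 24 h, XTT was added for 2 h at 37 °C, with absorbance read at 475 nm (reference 660 nm).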

Chain of Cytochrome P450 3A4 (P08684 whole entry): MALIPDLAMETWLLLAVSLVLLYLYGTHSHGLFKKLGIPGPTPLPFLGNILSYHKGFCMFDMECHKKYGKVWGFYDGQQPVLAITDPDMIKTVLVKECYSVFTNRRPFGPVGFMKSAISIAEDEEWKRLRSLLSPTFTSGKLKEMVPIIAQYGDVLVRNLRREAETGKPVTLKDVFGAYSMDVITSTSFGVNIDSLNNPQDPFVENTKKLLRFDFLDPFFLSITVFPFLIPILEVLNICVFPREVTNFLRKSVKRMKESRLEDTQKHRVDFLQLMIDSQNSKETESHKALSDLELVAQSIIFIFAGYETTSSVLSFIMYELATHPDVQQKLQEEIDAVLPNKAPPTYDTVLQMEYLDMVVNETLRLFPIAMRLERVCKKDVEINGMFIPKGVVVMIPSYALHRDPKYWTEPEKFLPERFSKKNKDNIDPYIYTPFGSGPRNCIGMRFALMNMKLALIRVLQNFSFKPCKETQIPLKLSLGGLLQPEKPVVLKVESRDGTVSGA

With `CCN(CC)c1ccc2cc(C(=O)NCC(O)(Cn3cncn3)c3ccc(F)cc3F)c(=O)oc2c1` (racemic) the “inhibition zone (IZ)” value (Candida albicans [1]) was “Active”, the “inhibition zone (IZ)” value (Candida albicans [2]) was “inactive” and the MIC (Candida albicans [3]) was 0.06 µg/mL (≈ 0.121 µM). The MIC (Candida albicans [4]) was 0.06 µg/mL (≈ 0.121 µM), the MIC (Candida albicans [5]) was 0.03 µg/mL (≈ 0.0603 µM) and the MIC (Nakaseomyces glabratus [6]) was 4 µg/mL (≈ 8.04 µM). For the same compound, the MIC (Nakaseomyces glabratus [7]) was 16 µg/mL (≈ 32.2 µM), the MIC (Nakaseomyces glabratus [8]) was 8 µg/mL (≈ 16.1 µM) and the MIC (Candida parapsilosis [9]) was 0.125 µg/mL (≈ 0.251 µM). It also gave an MIC (Candida parapsilosis [10]) of 1 µg/mL (≈ 2.01 µM), an MIC [11] of 1 µg/mL (≈ 2.01 µM) and an MIC (Candida dubliniensis) of 1 µg/mL (≈ 2.01 µM). The MIC (Candida albicans [12]) was 0.125 µg/mL (≈ 0.251 µM), the MIC (Candida albicans [13]) was 0.125 µg/mL (≈ 0.251 µM) and the MIC (Nakaseomyces glabratus [14]) was > 64 µg/mL. The MIC (Nakaseomyces glabratus [15]) was > 64 µg/mL, the IC50 (Cytochrome P450 3A4) was 1020 nM and the Drug uptake [16] was “Active”. The Drug uptake [17] was “Active”.

Compound `CCN(CC)c1ccc2cc(C(=O)NCC(O)(Cn3ccnc3)c3ccc(Cl)cc3Cl)c(=O)oc2c1` (racemic) has an MIC (Candida albicans [3]) of 0.015 µg/mL (≈ 0.0283 µM), an MIC (Candida albicans [4]) of 0.03 µg/mL (≈ 0.0567 µM) and an MIC (Candida albicans [5]) of 0.03 µg/mL (≈ 0.0567 µM). For the same compound, the MIC (Nakaseomyces glabratus [6]) was 4 µg/mL (≈ 7.56 µM), the MIC (Nakaseomyces glabratus [7]) was 2 µg/mL (≈ 3.78 µM) and the MIC (Nakaseomyces glabratus [8]) was 0.25 µg/mL (≈ 0.472 µM). It also gave an MIC (Candida parapsilosis [9]) of 0.015 µg/mL (≈ 0.0283 µM), an MIC (Candida parapsilosis [10]) of 0.06 µg/mL (≈ 0.113 µM) and an MIC [11] of 0.125 µg/mL (≈ 0.236 µM). The MIC (Candida dubliniensis) was 0.25 µg/mL (≈ 0.472 µM), the MIC (Candida albicans [12]) was 0.03 µg/mL (≈ 0.0567 µM) and the MIC (Candida albicans [13]) was 0.06 µg/mL (≈ 0.113 µM). The MIC (Nakaseomyces glabratus [14]) was > 64 µg/mL, the MIC (Nakaseomyces glabratus [15]) was 1 µg/mL (≈ 1.89 µM) and the IC50 (Cytochrome P450 3A4) was 127 nM. The Activity (HepG2) was “Toxic”, the Activity (HEK-293T) was “Toxic” and the cytotoxicity at 24 h, up to 50 µM [18] was < 40%. For the same compound, the cytotoxicity at 24 h, up to 50 µM [19] was < 40%.
